An excerpt weighted towards active compounds, which were near 12% of everything screened.
Arbovirus inh – arbovirus infection inhibition. hit rate 0.37% among 200,000. inhibition, % at 10 µM. arbovirus infection cell-based antiviral screen. AID 1251; in the data active means inhibition above about 30%
L major viab – Leishmania major promastigote growth inhibition; hit rate 9% among 200,000; AID 1063; Leishmania major promastigotes, resazurin fluorescence viability; inhibition, % at 10 µM;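 further: promastigotes grown with compound for 44 hours at 28 °C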
Rad51 HR inh – Rad51 (human) homologous recombination inhibition | hRad51 DNA strand exchange, fluorescence dequenching | inhibition, % at 10 µM | hit rate 0.085% among 200,000;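 active means inhibition above 40% at the single screening dose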
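Material: human Rad51–ssDNA filaments; Probe or stimulus: labelled 47-mer dsDNA for strand exchange; Doses: single 10 µM dose; Incubation: 37 °C 15-min filament assembly, 30-min compound preincubation, 15-min exchange; Technique: FRET fluorescence dequenching, excitation 485 nm, emission 520 nm; Measure: Fluorescence-based percent inhibition, control- and blank-normalised; Benchmarks: plate control and blank wells.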
CHOP inh – inhibitors of CHOP induction in ER stress response | CHO-K1 CHOP-promoter luciferase, tunicamycin-induced, 15-18 h | inhibition, % at 10 µM | hit rate 3.8% among 220,000;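 active means compounds that reduced the stress-induced luciferase reporter signal by more than about 70% of percent inhibition, limit read from the data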
Wee1 degr inh – human Wee1 degradation inhibition, primary screen | P30291 | HeLa Luc-Wee1K328M stability, luciferase luminescence; 100% = proteasome inhibitor MG132 effect | reporter increase, % at 5 µM | hit rate 1.2% among 220,000;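 active means activation above the mean of all tested compounds plus 3 SD, set per screening run, cut at about 8.8% in these data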;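 further: cells exposed to compound for 20 h before luminescence read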
PKD1 kinase inh – PKD1 (human) kinase inhibition. Q15139. PKD1 kinase fluorescence polarization assay. inhibition, % (concentration not given with the values). hit rate 0.056% among 200,000. AID 797
Target sequence (Q15139 whole entry, looked up): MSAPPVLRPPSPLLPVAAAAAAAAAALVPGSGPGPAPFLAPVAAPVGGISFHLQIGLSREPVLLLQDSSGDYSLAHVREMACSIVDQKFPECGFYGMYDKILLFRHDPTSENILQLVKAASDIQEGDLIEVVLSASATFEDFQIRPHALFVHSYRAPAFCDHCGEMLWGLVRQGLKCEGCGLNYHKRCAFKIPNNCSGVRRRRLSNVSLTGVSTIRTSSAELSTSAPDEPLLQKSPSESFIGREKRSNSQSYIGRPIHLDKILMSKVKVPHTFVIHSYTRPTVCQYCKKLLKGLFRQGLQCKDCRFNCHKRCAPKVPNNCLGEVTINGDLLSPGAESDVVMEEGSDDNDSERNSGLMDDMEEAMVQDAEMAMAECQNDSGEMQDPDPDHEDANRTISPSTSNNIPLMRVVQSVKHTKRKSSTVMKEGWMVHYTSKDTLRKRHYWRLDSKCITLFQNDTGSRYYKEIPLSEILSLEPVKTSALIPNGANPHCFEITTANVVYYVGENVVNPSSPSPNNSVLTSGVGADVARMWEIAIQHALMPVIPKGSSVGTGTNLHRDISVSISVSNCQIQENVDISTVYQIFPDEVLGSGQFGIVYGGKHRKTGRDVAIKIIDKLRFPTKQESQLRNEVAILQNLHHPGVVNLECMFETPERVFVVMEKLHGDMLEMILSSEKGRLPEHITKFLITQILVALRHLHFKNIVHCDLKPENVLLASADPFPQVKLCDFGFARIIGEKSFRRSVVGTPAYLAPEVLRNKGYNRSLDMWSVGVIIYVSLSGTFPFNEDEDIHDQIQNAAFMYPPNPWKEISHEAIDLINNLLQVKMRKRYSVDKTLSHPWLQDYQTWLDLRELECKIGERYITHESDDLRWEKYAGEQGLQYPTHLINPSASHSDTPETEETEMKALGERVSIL
CHOP confirm – confirmation of CHOP induction inhibitors | shares compounds with CHOP inh | CHO-CHOP promoter luciferase reporter, tunicamycin-induced, luminescence | inhibition, % at 10 µM | hit rate 45% among 2,100 | AID 504437;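 active means mean of three repeat readings of reporter signal inhibition above a set limit, cut at about 70% in these data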
Hits are given with their value. Unless noted, no stated cut-off is given here; in the data, active means inhibition above about 50%; inactive means the rest.

What do the screens show for `Cc1cccc(Oc2ncnc3oc(-c4ccccc4)cc23)c1C`?
Arbovirus inh: inactive; L major viab: inactive; Rad51 HR inh: inactive; CHOP inh: inactive; Wee1 degr inh: inactive; PKD1 kinase inh: inactive

Results for Cc1nc(SCC(=O)Nc2ccc(F)cc2)c2oc3ccccc3c2n1 ?
Arbovirus inh: inactive; L major viab: inactive; Rad51 HR inh: inactive; CHOP inh: 106.4; Wee1 degr inh: inactive; PKD1 kinase inh: inactive; CHOP confirm: inactive

What do the screens show for `Oc1[nH]c2ccccc2c1N=Nc1ccc(F)cc1`?
Arbovirus inh: inactive; L major viab: inactive; Rad51 HR inh: inactive; CHOP inh: 97; Wee1 degr inh: inactive; PKD1 kinase inh: inactive; CHOP confirm: inactive

How did COc1ccccc1-c1cc(C(F)(F)F)nc(S(=O)(=O)CCCC(=O)Nc2cc(C)on2)n1 do in these assays?
Arbovirus inh: inactive; L major viab: inactive; Rad51 HR inh: inactive; CHOP inh: 107.9; Wee1 degr inh: inactive; PKD1 kinase inh: inactive; CHOP confirm: 124.7

How did CCOc1cc(/C=N\NC(=O)Cc2ccccc2)ccc1OCC(=O)Nc1ccc(C)c(C)c1 do in these assays?
Arbovirus inh: inactive; L major viab: inactive; CHOP inh: 97; Wee1 degr inh: inactive; PKD1 kinase inh: inactive; CHOP confirm: 127

What do the screens show for `COc1cccc(CN2CCN(Cc3ccc4c(NC(C)=O)cccc4n3)CC2CCO)c1` (stereo unspecified)?
Arbovirus inh: inactive; L major viab: inactive; Rad51 HR inh: inactive; CHOP inh: inactive; Wee1 degr inh: inactive; PKD1 kinase inh: inactive

What do the screens show for `Cc1cc(C)n2nc(SCCOc3ccccc3)nc2n1`?
Arbovirus inh: inactive; L major viab: inactive; Rad51 HR inh: inactive; CHOP inh: inactive; Wee1 degr inh: inactive; PKD1 kinase inh: inactive

What do the screens show for `CCc1ccc(-n2c(C)nc3cc(C(=O)NCc4cccnc4)ccc32)cc1`?
Arbovirus inh: inactive; L major viab: inactive; Rad51 HR inh: inactive; CHOP inh: inactive; Wee1 degr inh: inactive; PKD1 kinase inh: inactive

Results for Cc1ccc2cc(CN(CCN(C)C)C(=S)Nc3ccccc3)c(=O)[nH]c2c1C ?
Arbovirus inh: inactive; L major viab: inactive; Rad51 HR inh: inactive; CHOP inh: inactive; Wee1 degr inh: inactive; PKD1 kinase inh: inactive

How did COc1ccc(Nc2nc(N3CCCCC3)nc(N3CCCCC3)n2)c(OC)c1 do in these assays?
Rad51 HR inh: inactive

How did CCOC(=O)C1CCCN(Cc2ccccc2C)C1 (stereo unspecified) do in these assays?
Arbovirus inh: inactive; L major viab: inactive; Rad51 HR inh: inactive; CHOP inh: inactive; Wee1 degr inh: inactive; PKD1 kinase inh: inactive

How did Cc1ccc2nc(SCC(=O)N/N=C/c3ccco3)cc(C)c2c1 do in these assays?
Arbovirus inh: inactive; L major viab: inactive; Rad51 HR inh: inactive; CHOP inh: inactive; Wee1 degr inh: inactive; PKD1 kinase inh: inactive

How did COc1cc(NC(=O)CN2C(=O)c3ccccc3S2(=O)=O)c(OC)cc1Cl do in these assays?
Arbovirus inh: inactive; L major viab: inactive; Rad51 HR inh: inactive; Wee1 degr inh: inactive; PKD1 kinase inh: inactive

Results for O=C(Nc1cc(S(=O)(=O)Nc2ccc(Cl)cc2)ccc1N1CCCCC1)c1ccc(F)cc1Cl ?
Arbovirus inh: inactive; L major viab: inactive; Rad51 HR inh: inactive; CHOP inh: inactive; Wee1 degr inh: inactive; PKD1 kinase inh: inactive

Results for CCOc1nc(N2CCCCC2)nc(-n2cc(-c3ccccc3)nn2)n1 ?
Arbovirus inh: inactive; L major viab: inactive; Rad51 HR inh: inactive; CHOP inh: inactive; Wee1 degr inh: inactive; PKD1 kinase inh: inactive

What do the screens show for `CCN(CC)C(=S)Sc1c(-c2ccccc2)c2cc(Cl)ccc2[nH]c1=O`?
Arbovirus inh: inactive; L major viab: inactive; Rad51 HR inh: inactive; CHOP inh: 97.3; Wee1 degr inh: inactive; PKD1 kinase inh: inactive; CHOP confirm: inactive

Results for C=CCNC(=O)COc1ccc(S(=O)(=O)NC2CCCCC2)cc1 ?
Arbovirus inh: inactive; L major viab: inactive; Rad51 HR inh: inactive; CHOP inh: inactive; Wee1 degr inh: inactive; PKD1 kinase inh: inactive

What do the screens show for `CCOC(=O)c1ccc(Nc2sc(C(=O)c3cccc([N+](=O)[O-])c3)c(N)c2C#N)cc1`?
Rad51 HR inh: inactive; CHOP inh: inactive; Wee1 degr inh: inactive

Results for CSc1nnc(-c2ccccc2Cl)n1N ?
Arbovirus inh: inactive; L major viab: inactive; Rad51 HR inh: inactive; CHOP inh: inactive; Wee1 degr inh: inactive; PKD1 kinase inh: inactive

Results for NC(=S)n1[nH]c(-c2ccc([N+](=O)[O-])cc2)c(N=Nc2ccc(Cl)cc2)c1=O ?
Arbovirus inh: inactive; L major viab: 97.2; Rad51 HR inh: inactive; CHOP inh: 106.8; Wee1 degr inh: inactive; PKD1 kinase inh: inactive; CHOP confirm: 113.5

Results for Cc1cccc(OCc2n(CC(=O)OC3CC(C)CCC3C(C)C)c3ccccc3[n+]2C)c1 (stereo unspecified) ?
Arbovirus inh: inactive; L major viab: 100; Rad51 HR inh: inactive; CHOP inh: 109; Wee1 degr inh: inactive; PKD1 kinase inh: inactive; CHOP confirm: 78

Results for CCc1ccc(-c2cc(C(=O)N3N=C(C(F)F)CC3(O)C(F)F)c3ccccc3n2)cc1 (stereo unspecified) ?
Arbovirus inh: inactive; L major viab: 71.2; Rad51 HR inh: inactive; CHOP inh: 110.3; Wee1 degr inh: inactive; PKD1 kinase inh: inactive; CHOP confirm: 112.8

What do the screens show for `CC(C)Cc1cc(CN2CCC(CO)(Cc3ccccc3)CC2)[nH]n1`?
Rad51 HR inh: inactive; CHOP inh: inactive; Wee1 degr inh: inactive

Results for CCN(CC)Cc1c(CC(C)C)oc(C)c1C(=O)O ?
Arbovirus inh: inactive; L major viab: inactive; Rad51 HR inh: inactive; CHOP inh: inactive; Wee1 degr inh: inactive; PKD1 kinase inh: inactive

Results for Cc1ccc(-n2ncc(Br)c(Br)c2=O)cc1 ?
Arbovirus inh: inactive; L major viab: 100.2; Rad51 HR inh: inactive; CHOP inh: 104.8; Wee1 degr inh: inactive; PKD1 kinase inh: inactive; CHOP confirm: 120.8

What do the screens show for `Cc1cccc(OS(=O)(=O)NC(=O)OCC2CCCN3CCCCC23)c1` (stereo unspecified)?
Arbovirus inh: inactive; L major viab: inactive; Rad51 HR inh: inactive; CHOP inh: inactive; Wee1 degr inh: inactive; PKD1 kinase inh: inactive

Results for COc1oc(-c2ccc(Cl)cc2)nc1C(F)(F)F ?
Arbovirus inh: inactive; L major viab: inactive; Rad51 HR inh: inactive; CHOP inh: 103; Wee1 degr inh: inactive; PKD1 kinase inh: inactive; CHOP confirm: 71

What do the screens show for `CC(C)CN(CC(C)C)CC(O)COc1ccc([N+](=O)[O-])cc1` (stereo unspecified)?
Arbovirus inh: inactive; L major viab: inactive; Rad51 HR inh: inactive; CHOP inh: inactive; Wee1 degr inh: inactive; PKD1 kinase inh: inactive

How did Nc1c(C(=O)N/N=C/c2ccc(F)cc2)oc2nc(-c3ccccc3)cc(-c3ccco3)c12 do in these assays?
Rad51 HR inh: inactive; CHOP inh: 100.6; Wee1 degr inh: inactive; CHOP confirm: inactive

Source: PubChem BioAssay
